Measurements: ChEMBL document CHEMBL4138211, “Regio- and stereoselective synthesis of dispirooxindole-pyrrolocarbazole hybrids via 1,3-dipolar cycloaddition reactions: Cytotoxic activity and SAR studies” (Eur J Med Chem, 2018)
The source made the active and inactive calls. No cut-off for these calls is given here.

Legend:
MCF7 [1] = assay: Antiproliferative activity against human MCF7 cells after 48 hrs by MTT assay; assay type: functional, cell-based
Procedure, shortened: (§1)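 Cells grown 1×10⁴/well for 48 h to about 75% confluence. Medium then replaced with fresh medium containing serially diluted compounds, followed by a further 48 h. MTT added for 4 h at 37 °C and formazan dissolved in DMSO for 10 min. OD read at 620 nm. IC50 taken from the viability–concentration survival curve. Three independent experiments, each in triplicate.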

A549 [2] = assay: Antiproliferative activity against human A549 cells after 48 hrs by MTT assay; assay type: functional, cell-based; procedure, shortened: as §1
MCF7 [3] = assay: Induction of apoptosis in human MCF7 cells assessed as cell shrinkage after 24 hrs by brightfield inverted light microscopic analysis; assay type: functional, cell-based
MCF7 [4] = assay: Induction of apoptosis in human MCF7 cells assessed as membrane blebbing after 24 hrs by brightfield inverted light microscopic analysis; assay type: functional, cell-based
MCF7 [5] = assay: Induction of apoptosis in human MCF7 cells assessed as formation of floating cells after 24 hrs by brightfield inverted light microscopic analysis; assay type: functional, cell-based
A549 [6] = assay: Induction of apoptosis in human A549 cells assessed as cell shrinkage after 24 hrs by brightfield inverted light microscopic analysis; assay type: functional, cell-based
A549 [7] = assay: Induction of apoptosis in human A549 cells assessed as membrane blebbing after 24 hrs by brightfield inverted light microscopic analysis; assay type: functional, cell-based
A549 [8] = assay: Induction of apoptosis in human A549 cells assessed as formation of floating cells after 24 hrs by brightfield inverted light microscopic analysis; assay type: functional, cell-based
MCF7 [9] = assay: Induction of apoptosis in human MCF7 cells assessed as nuclear fragmentation after 24 hrs by DAPI staining-based fluorescence microscopic analysis; assay type: functional, cell-based
Procedure, shortened: (§2)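 Cells plated on glass coverslips and treated for 24 h, then fixed. Permeabilised with 0.2% Triton X-100 for 10 min at room temperature. DAPI applied for 3 min under a coverslip. Nuclei inspected by fluorescence microscopy for condensed chromatin and fragmentation, against untreated cells.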

A549 [10] = assay: Induction of apoptosis in human A549 cells assessed as nuclear fragmentation after 24 hrs by DAPI staining-based fluorescence microscopic analysis; assay type: functional, cell-based; procedure, shortened: as §2
MCF7 [11] = assay: Induction of apoptosis in human MCF7 cells by acridine orange/ethidium bromide staining-based fluorescence microscopic analysis; assay type: functional, cell-based
Procedure, shortened: (§3)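 Treated cells collected and washed in PBS (pH 7.2). Stained with a 1:1 AO/EtBr mixture (each dye […] in water) and held 2 min. Washed twice in PBS and viewed by fluorescence microscopy at 400× with 480 nm excitation. Green intact-membrane cells distinguished from orange/red membrane-damaged cells.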

MCF7 [12] = assay: Induction of apoptosis in human MCF7 cells assessed as nuclear condensation by acridine orange/ethidium bromide staining-based fluorescence microscopic analysis; assay type: functional, cell-based; procedure, shortened: as §3
MCF7 [13] = assay: Induction of apoptosis in human MCF7 cells assessed as damaged cell membranes by acridine orange/ethidium bromide staining-based fluorescence microscopic analysis; assay type: functional; procedure, shortened: as §3
A549 [14] = assay: Induction of apoptosis in human A549 cells by acridine orange/ethidium bromide staining-based fluorescence microscopic analysis; assay type: functional, cell-based; procedure, shortened: as §3
MCF7 [15] = assay: Induction of apoptosis in human MCF7 cells assessed as necrotic cells at 5 uM after 6 hrs by Annexin V-FITC/propidium iodide staining based flow cytometry (reference value: 0.0%); assay type: functional
Procedure, shortened: (§4)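 Cells at 1×10⁵/mL exposed to 5, 10 or 20 μM (printed as μM/ml) for 6 h, with an untreated control. Harvested, PBS-washed and trypsinised, then spun at 200×g for 10 min. Stained with annexin V-FITC/propidium iodide for 10-15 min at 25 °C. Quadrant analysis gives live, early apoptotic, late apoptotic and necrotic fractions.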

MCF7 [16] = assay: Induction of apoptosis in human MCF7 cells assessed as late apoptotic cells at 5 uM after 6 hrs by Annexin V-FITC/propidium iodide staining based flow cytometry (reference value: 0.0%); assay type: functional; procedure, shortened: as §4
MCF7 [17] = assay: Induction of apoptosis in human MCF7 cells assessed as early apoptotic cells at 5 uM after 6 hrs by Annexin V-FITC/propidium iodide staining based flow cytometry (reference value: 0.88%); assay type: functional; procedure, shortened: as §4
MCF7 [18] = assay: Induction of apoptosis in human MCF7 cells assessed as viable cells at 5 uM after 6 hrs by Annexin V-FITC/propidium iodide staining based flow cytometry (reference value: 99.12%); assay type: functional; settings: MCF7, 6 h, read-out: Activity; procedure, shortened: as §4
MCF7 [19] = assay: Induction of apoptosis in human MCF7 cells assessed as necrotic cells at 10 uM after 6 hrs by Annexin V-FITC/propidium iodide staining based flow cytometry (reference value: 0.0%); assay type: functional; procedure, shortened: as §4
MCF7 [20] = assay: Induction of apoptosis in human MCF7 cells assessed as late apoptotic cells at 10 uM after 6 hrs by Annexin V-FITC/propidium iodide staining based flow cytometry (reference value: 0.0%); assay type: functional; procedure, shortened: as §4
MCF7 [21] = assay: Induction of apoptosis in human MCF7 cells assessed as early apoptotic cells at 10 uM after 6 hrs by Annexin V-FITC/propidium iodide staining based flow cytometry (reference value: 0.88%); assay type: functional; procedure, shortened: as §4
MCF7 [22] = assay: Induction of apoptosis in human MCF7 cells assessed as viable cells at 10 uM after 6 hrs by Annexin V-FITC/propidium iodide staining based flow cytometry (reference value: 99.12%); assay type: functional; settings: MCF7, 6 h, read-out: Activity; procedure, shortened: as §4
MCF7 [23] = assay: Induction of apoptosis in human MCF7 cells assessed as necrotic cells at 20 uM after 6 hrs by Annexin V-FITC/propidium iodide staining based flow cytometry (reference value: 0.0%); assay type: functional; procedure, shortened: as §4
MCF7 [24] = assay: Induction of apoptosis in human MCF7 cells assessed as late apoptotic cells at 20 uM after 6 hrs by Annexin V-FITC/propidium iodide staining based flow cytometry (reference value: 0.0%); assay type: functional; procedure, shortened: as §4
MCF7 [25] = assay: Induction of apoptosis in human MCF7 cells assessed as early apoptotic cells at 20 uM after 6 hrs by Annexin V-FITC/propidium iodide staining based flow cytometry (reference value: 0.88%); assay type: functional; procedure, shortened: as §4
MCF7 [26] = assay: Induction of apoptosis in human MCF7 cells assessed as viable cells at 20 uM after 6 hrs by Annexin V-FITC/propidium iodide staining based flow cytometry (reference value: 99.12%); assay type: functional; settings: MCF7, 6 h, read-out: Activity; procedure, shortened: as §4
A549 [27] = assay: Induction of apoptosis in human A549 cells assessed as necrotic cells at 5 uM after 6 hrs by Annexin V-FITC/propidium iodide staining based flow cytometry (reference value: 0.0%); assay type: functional; procedure, shortened: as §4
A549 [28] = assay: Induction of apoptosis in human A549 cells assessed as late apoptotic cells at 5 uM after 6 hrs by Annexin V-FITC/propidium iodide staining based flow cytometry (reference value: 0.0%); assay type: functional; procedure, shortened: as §4
A549 [29] = assay: Induction of apoptosis in human A549 cells assessed as early apoptotic cells at 5 uM after 6 hrs by Annexin V-FITC/propidium iodide staining based flow cytometry (reference value: 0.77%); assay type: functional; procedure, shortened: as §4
A549 [30] = assay: Induction of apoptosis in human A549 cells assessed as viable cells at 5 uM after 6 hrs by Annexin V-FITC/propidium iodide staining based flow cytometry (reference value: 99.23%); assay type: functional; settings: A549, 6 h, read-out: Activity; procedure, shortened: as §4
A549 [31] = assay: Induction of apoptosis in human A549 cells assessed as necrotic cells at 10 uM after 6 hrs by Annexin V-FITC/propidium iodide staining based flow cytometry (reference value: 0.0%); assay type: functional; procedure, shortened: as §4
A549 [32] = assay: Induction of apoptosis in human A549 cells assessed as late apoptotic cells at 10 uM after 6 hrs by Annexin V-FITC/propidium iodide staining based flow cytometry (reference value: 0.0%); assay type: functional; procedure, shortened: as §4
A549 [33] = assay: Induction of apoptosis in human A549 cells assessed as early apoptotic cells at 10 uM after 6 hrs by Annexin V-FITC/propidium iodide staining based flow cytometry (reference value: 0.77%); assay type: functional; procedure, shortened: as §4
A549 [34] = assay: Induction of apoptosis in human A549 cells assessed as viable cells at 10 uM after 6 hrs by Annexin V-FITC/propidium iodide staining based flow cytometry (reference value: 99.23%); assay type: functional; settings: A549, 6 h, read-out: Activity; procedure, shortened: as §4
A549 [35] = assay: Induction of apoptosis in human A549 cells assessed as necrotic cells at 20 uM after 6 hrs by Annexin V-FITC/propidium iodide staining based flow cytometry (reference value: 0.0%); assay type: functional; procedure, shortened: as §4
A549 [36] = assay: Induction of apoptosis in human A549 cells assessed as late apoptotic cells at 20 uM after 6 hrs by Annexin V-FITC/propidium iodide staining based flow cytometry (reference value: 0.0%); assay type: functional; procedure, shortened: as §4
A549 [37] = assay: Induction of apoptosis in human A549 cells assessed as early apoptotic cells at 20 uM after 6 hrs by Annexin V-FITC/propidium iodide staining based flow cytometry (reference value: 0.77%); assay type: functional; procedure, shortened: as §4
A549 [38] = assay: Induction of apoptosis in human A549 cells assessed as viable cells at 20 uM after 6 hrs by Annexin V-FITC/propidium iodide staining based flow cytometry (reference value: 99.23%); assay type: functional; settings: A549, 6 h, read-out: Activity; procedure, shortened: as §4
MCF7 [39] = assay: Induction of apoptosis in human MCF7 cells assessed as increase in early apoptotic cells after 6 hrs by Annexin V-FITC/propidium iodide staining based flow cytometry; assay type: functional, cell-based; procedure, shortened: as §4
MCF7 [40] = assay: Induction of apoptosis in human MCF7 cells assessed as increase in late apoptotic cells after 6 hrs by Annexin V-FITC/propidium iodide staining based flow cytometry; assay type: functional, cell-based; procedure, shortened: as §4
A549 [41] = assay: Induction of apoptosis in human A549 cells assessed as increase in early apoptotic cells after 6 hrs by Annexin V-FITC/propidium iodide staining based flow cytometry; assay type: functional, cell-based; procedure, shortened: as §4
A549 [42] = assay: Induction of apoptosis in human A549 cells assessed as increase in late apoptotic cells after 6 hrs by Annexin V-FITC/propidium iodide staining based flow cytometry; assay type: functional, cell-based; procedure, shortened: as §4

IC50 (MCF7 [1]; MCF7, 48 h): 13 µM
IC50 (A549 [2]; A549, 48 h): 14 µM
Structure (SMILES): O=C1Nc2ccccc2[C@]12N[C@H](c1ccccc1)[C@H](c1cccs1)[C@@]21CCc2c([nH]c3ccc(Cl)cc23)C1=O
Activity (MCF7 [1]): Dose-dependent effect
Activity (A549 [2]): Dose-dependent effect
Activity (MCF7 [3]): Dose-dependent effect
Activity (MCF7 [4]): Dose-dependent effect
Activity (MCF7 [5]): Dose-dependent effect
Activity (A549 [6]): Dose-dependent effect
Activity (A549 [7]): Dose-dependent effect
Activity (A549 [8]): Dose-dependent effect
Activity (MCF7 [9]): Active
Activity (A549 [10]): Active
Activity (MCF7 [11]): Active
Activity (MCF7 [12]): Active
Activity (MCF7 [13]): Active
Activity (A549 [14]): Active
Activity (MCF7 [15]): 1.81%
Activity (MCF7 [16]): 7.55%
Activity (MCF7 [17]): 8.19%
viability at 5 µM (MCF7 [18]): 82.5%
Activity (MCF7 [19]): 0.98%
Activity (MCF7 [20]): 12.82%
Activity (MCF7 [21]): 23.3%
viability at 10 µM (MCF7 [22]): 62.9%
Activity (MCF7 [23]): 1.12%
Activity (MCF7 [24]): 30.2%
Activity (MCF7 [25]): 33.56%
viability at 20 µM (MCF7 [26]): 35.1%
Activity (A549 [27]): 1.15%
Activity (A549 [28]): 6.7%
Activity (A549 [29]): 28.95%
viability at 5 µM (A549 [30]): 63.2%
Activity (A549 [31]): 2.81%
Activity (A549 [32]): 7.65%
Activity (A549 [33]): 17.35%
viability at 10 µM (A549 [34]): 72.2%
Activity (A549 [35]): 1.85%
Activity (A549 [36]): 28.7%
Activity (A549 [37]): 32.15%
viability at 20 µM (A549 [38]): 37.3%
Activity (MCF7 [39]): Dose-dependent effect
Activity (MCF7 [40]): Dose-dependent effect
Activity (A549 [41]): Dose-dependent effect
Activity (A549 [42]): Dose-dependent effect
